≈ marks a conversion by molar mass, not a printed value.
Key:
Format in all cases: functional
Staphylococcus aureus [1] = experiment: Antibacterial activity against methicillin-susceptible Staphylococcus aureus by agar microdilution method
In short: (§1)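 MIC by agar microdilution following NCCLS standard M7-A6 (2003), tested against clinical isolates: MRSA n = 6, MRSE n = 5, MSSA n = 5, MSSE n = 5; values given as a single MIC or a range across isolates.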

Staphylococcus aureus [2] = experiment: Antibacterial activity against methicillin-resistant Staphylococcus aureus by agar microdilution method; in short: as §1
[3] = test system: Staphylococcus epidermidis; experiment: Antibacterial activity against methicillin-susceptible Staphylococcus epidermidis by agar microdilution method; in short: as §1
[4] = test system: Staphylococcus epidermidis; experiment: Antibacterial activity against methicillin-resistant Staphylococcus epidermidis by agar microdilution method; in short: as §1
Streptococcus pneumoniae [5] = experiment: Antibacterial activity against Streptococcus pneumoniae by agar microdilution method
In short: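 MIC read by agar microdilution following NCCLS standard M7-A6 (2003), against a panel of 3 Streptococcus pneumoniae clinical isolates. Values in µg/mL, given as a range where the isolates differed.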

Staphylococcus aureus [6] = experiment: Ratio of Linezolid MIC to compound MIC for methicillin-susceptible Staphylococcus aureus
[7] = test system: Staphylococcus epidermidis; experiment: Ratio of Linezolid MIC to compound MIC for methicillin-susceptible Staphylococcus epidermidis
Streptococcus pneumoniae [8] = experiment: Ratio of Linezolid MIC to compound MIC for Streptococcus pneumoniae

SMILES | MIC (Staphylococcus aureus [1]) [µg/mL] | MIC (Staphylococcus aureus [2]) [µg/mL] | MIC [3] [µg/mL] | MIC [4] [µg/mL] | MIC (Streptococcus pneumoniae [5]) [µg/mL] | Ratio (Staphylococcus aureus [6]) | Ratio [7] | Ratio (Streptococcus pneumoniae [8])
C=C[C@]1(C)C[C@@H](OC(=O)N2Cc3ccc(NC(=O)[C@@H]4CCCN4)cc3C2=O)[C@]2(C)[C@H](C)CC[C@]3(CCC(=O)[C@H]32)[C@@H](C)[C@@H]1O.Cl | 0.25 | 0.25 | 0.25 | 0.25 | 0.5 | 4 | 4 | 4
C=C[C@]1(C)C[C@@H](OC(=O)N2Cc3ccccc3C2=O)[C@]2(C)[C@H](C)CC[C@]3(CCC(=O)[C@H]32)[C@@H](C)[C@@H]1O | 0.125 (≈ 0.261 µM) | 0.125 (≈ 0.261 µM) | 0.125 (≈ 0.261 µM) | 0.125 (≈ 0.261 µM) | 0.125 (≈ 0.261 µM) | 4 | 4 | 4
C=C[C@]1(C)C[C@@H](OC(=O)N2Cc3ccc(F)cc3C2=O)[C@]2(C)[C@H](C)CC[C@]3(CCC(=O)[C@H]32)[C@@H](C)[C@@H]1O | 0.125 (≈ 0.251 µM) | 0.125 (≈ 0.251 µM) | 0.125 (≈ 0.251 µM) | 0.125 (≈ 0.251 µM) | 0.125 (≈ 0.251 µM) | 4 | 4 | 4
C=C[C@]1(C)C[C@@H](OC(=O)N2Cc3cc(N4CCN(C)CC4)ccc3C2=O)[C@]2(C)[C@H](C)CC[C@]3(CCC(=O)[C@H]32)[C@@H](C)[C@@H]1O | 0.125 (≈ 0.216 µM) | 0.125 (≈ 0.216 µM) | 0.125 (≈ 0.216 µM) | 0.125 (≈ 0.216 µM) | 0.25 (≈ 0.433 µM) | 4 | 4 | 4
C=C[C@]1(C)C[C@@H](OC(=O)N2Cc3cc(N)ccc3C2=O)[C@]2(C)[C@H](C)CC[C@]3(CCC(=O)[C@H]32)[C@@H](C)[C@@H]1O | 0.125 (≈ 0.253 µM) | 0.125 (≈ 0.253 µM) | 0.125 (≈ 0.253 µM) | 0.125 (≈ 0.253 µM) | 0.125 (≈ 0.253 µM) | 4 | 4 | 4
C=C[C@]1(C)C[C@@H](OC(=O)N2CCc3cc(OC)c([N+](=O)[O-])cc3C2=O)[C@]2(C)[C@H](C)CC[C@]3(CCC(=O)[C@H]32)[C@@H](C)[C@@H]1O | 0.125 (≈ 0.22 µM) | 0.25 (≈ 0.44 µM) | 0.25 (≈ 0.44 µM) | 0.25 (≈ 0.44 µM) | 0.25 (≈ 0.44 µM) | 4 | 4 | 4
C=C[C@]1(C)C[C@@H](OC(=O)N2CCc3cc(OCCCN4CCOCC4)ccc3C2=O)[C@]2(C)[C@H](C)CC[C@]3(CCC(=O)[C@H]32)[C@@H](C)[C@@H]1O | 0.5 (≈ 0.785 µM) | 0.5 (≈ 0.785 µM) | 0.5 (≈ 0.785 µM) | 0.5 (≈ 0.785 µM) | 0.5 (≈ 0.785 µM) | – | – | –
C=C[C@]1(C)C[C@@H](OC(=O)N2CCc3cc(OCCCN4CCCCC4)ccc3C2=O)[C@]2(C)[C@H](C)CC[C@]3(CCC(=O)[C@H]32)[C@@H](C)[C@@H]1O | 0.5 (≈ 0.788 µM) | 0.5 (≈ 0.788 µM) | 0.5 (≈ 0.788 µM) | 0.5 (≈ 0.788 µM) | 0.5 (≈ 0.788 µM) | – | – | –
C=C[C@]1(C)C[C@@H](OC(=O)N2CCc3cc(OCCCN4CCN(C)CC4)ccc3C2=O)[C@]2(C)[C@H](C)CC[C@]3(CCC(=O)[C@H]32)[C@@H](C)[C@@H]1O | 0.5 (≈ 0.769 µM) | 0.5 (≈ 0.769 µM) | 0.5 (≈ 0.769 µM) | 0.5 (≈ 0.769 µM) | 0.5 (≈ 0.769 µM) | – | – | –
C=C[C@]1(C)C[C@@H](OC(=O)N2CCc3cc(OCCCCN4CCOCC4)ccc3C2=O)[C@]2(C)[C@H](C)CC[C@]3(CCC(=O)[C@H]32)[C@@H](C)[C@@H]1O | 0.5 (≈ 0.768 µM) | 0.5 (≈ 0.768 µM) | 0.5 (≈ 0.768 µM) | 0.5 (≈ 0.768 µM) | 0.5 (≈ 0.768 µM) | – | – | –
C=C[C@]1(C)C[C@@H](OC(=O)N2CCc3ccc(N)cc3C2=O)[C@]2(C)[C@H](C)CC[C@]3(CCC(=O)[C@H]32)[C@@H](C)[C@@H]1O | 0.0625 (≈ 0.123 µM) | 0.0625 (≈ 0.123 µM) | 0.0625 (≈ 0.123 µM) | 0.0625 (≈ 0.123 µM) | 0.0625 (≈ 0.123 µM) | – | – | –
C=C[C@]1(C)C[C@@H](OC(=O)CS[C@@H]2C[C@H]3CC[C@@H](C2)N3C)[C@]2(C)[C@H](C)CC[C@]3(CCC(=O)[C@H]32)[C@@H](C)[C@@H]1O [RETAPAMULIN] | 0.0625 (≈ 0.121 µM) | 0.125 (≈ 0.241 µM) | 0.0625 (≈ 0.121 µM) | 0.125 (≈ 0.241 µM) | 0.0625 (≈ 0.121 µM) | – | – | –
